Results of several laboratories.
Compare with care: the assays were run in different laboratories.
Read-out: enzyme activity
Mode: inhibitor
TcPGFS: TcPGFS (Trypanosoma cruzi, UniProt Q8I6L9)
HIPK4: Homeodomain-interacting protein kinase 4 (HIPK4, Homo sapiens, UniProt Q8NE63)
MARK2: Serine/threonine-protein kinase MARK2 (MARK2, Homo sapiens, UniProt Q7KZI7)

SMILES	target	assay	setting	remaining activity [%]
Cc1ccc(C(=O)Nc2ccc(CN3CCN(C)CC3)c(C(F)(F)F)c2)cc1C#Cc1cnc2cccnn12	Wee1-like protein kinase 2 (WEE2, Homo sapiens, UniProt P0C1S8)		23.5 nM	96
CC1(C)CCC2=C(O1)c1ccccc1C(=O)C2=O	TcPGFS		200 µM	86
O=C(O)c1ccc2c(c1)nc(Nc1ccc(Cl)cc1)c1ccncc12	HIPK4	radiometric	1 µM	116
COc1cc(Cl)c(C(=O)N[C@@H](CN[C@H]2CC[C@@H](N)CC2)Cc2ccc(C#N)cc2)cc1-c1ccc(CN[C@H](C)c2ccc(C)cc2)o1	Cyclin-dependent kinase-like 2 (CDKL2, Homo sapiens, UniProt Q92772)		1 µM	93
CC[C@H](C)[C@H](NC(=O)[C@H](CCC(N)=O)NC(=O)[C@H](CC(C)C)NC(=O)[C@H](CCSC)NC(=O)[C@H](CCCCN)NC(=O)[C@H](CO)NC(=O)[C@H](CO)NC(=O)[C@H](CCSC)NC(=O)[C@H](CC(C)C)NC(=O)[C@H](CC(N)=O)NC(=O)[C@@H](NC(=O)[C@@H](NC(=O)[C@H](CO)NC(=O)[C@H](CC(C)C)NC(=O)[C@H](CS)NC(=O)[C@H](CCCNC(=N)N)NC(=O)[C@H](CC(=O)O)NC(=O)[C@H](Cc1c[nH]c2ccccc12)NC(=O)[C@H](Cc1ccccc1)NC(=O)[C@H](C)NC(=O)[C@H](CCC(=O)O)NC(=O)[C@@H](N)CCCCN)C(C)C)[C@@H](C)CC)C(=O)N[C@@H](CC(N)=O)C(=O)N[C@@H](C)C(=O)O	Cyclin-dependent kinase 5, with p25 (CDK5, Homo sapiens, UniProt Q00535)	radiometric	50 µM, 20 min	80
Brc1cnc(Nc2cccc(CN3CCOCC3)c2)nc1NCCc1c[nH]cn1	MARK2	radiometric	1 µM	5
COc1cccc(CCNc2nc3cc(C(=O)O)ccc3c3cncnc23)c1	HIPK4	radiometric	1 µM	135
NS(=O)(=O)c1ccc(CNc2ccnc(Nc3cccc(CN4CCOCC4)c3)n2)cc1	MARK2	radiometric	1 µM	102
O=C(O)c1ccc2c(c1)nc(NCCc1ccccc1)c1ccncc12	HIPK4	radiometric	1 µM	5
CCCOc1ccc(OC)c(F)c1C(=O)c1ccc(C(=O)N[C@@H]2CNC[C@H]2NC(=O)c2ccc3[nH]ncc3c2)cc1	Ribosomal protein S6 kinase alpha-1 (Rps6ka1, Rattus norvegicus, UniProt Q63531)		0.5 µM	77
O=C(O)c1ccc2c(c1)nc(Nc1ccc(Cl)cc1)c1ncncc12	HIPK4	radiometric	1 µM	62
CC1=CC(=O)c2ccccc2C1=O	TcPGFS		200 µM	68
